Screens deposited in PubChem by several laboratories.
Only a selection was taken, and hits are over-represented in it overall.
Lmaj promast: Leishmania major promastigote growth inhibition, primary screen; Leishmania major promastigotes, resazurin fluorescence viability; inhibition, % at 10 µM; actives 9% (n = 200,000);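 note: promastigotes grown with compound for 44 hours at 28 °C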
Diaph act CS: compounds boosting diaphorase resazurin reduction – biochemical, uHTS, resorufin fluorescence, counter-screen for diaphorase-coupled primary assays, primary screen. Diaphorase/resazurin coupled assay, 16 min; stronger effect = higher value; 1 = vehicle wells, 0 = NADH-free wells. activation factor at 20 µM. actives 0.005% (n = 190,000). AID 1229, 2008;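 active = diaphorase activity raised at least twofold by the compound at 20 µM; inactive = activation factor below 2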
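Test system: Clostridium kluyveri diaphorase, purified enzyme. Buffer or medium: 50 mM HEPES pH 7.4 buffer plus MgCl2 and Tween 20. Also added: 0.114 mM NADH and 0.1 mM resazurin, final amounts. Dosing: compound 20 µM once, DMSO 1%. Schedule: 16 min enzyme reaction, ambient temperature. Detection: fluorescence of resorufin, 544 nm excitation, 590 nm emission.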
PfG6PD inh: PfG6PD enzyme inhibitors, primary screen, biochemical, fluorescence intensity, uHTS; PfGluPho enzyme, NADPH resazurin-diaphorase fluorescence; inhibition, % at 20 µM; actives 0.78% (n = 350,000); AID 504690, 2011;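 active = inhibition reaching at least a set limit at 20 µM in the primary screen, cut at about 59% in these data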
Diaph inh CS: diaphorase inhibitors and chemical oxidizers, primary screen, counter-screen for diaphorase-coupled primary assays, biochemical, uHTS, resorufin fluorescence | diaphorase resazurin-to-resorufin fluorescence, NADH, 16 min; bacterial (C. kluyveri) enzyme, not human | inhibition, % at 20 µM | actives 0.69% (n = 190,000);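 active = primary screen inhibition at 20 µM above a set limit, cut at about 50% in these data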
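Test system: bacterial diaphorase enzyme (C. kluyveri); Quantity: 0.14 U/mL diaphorase, enzyme working solution; Times: reaction incubation of 16 min at room temperature; Measured by: fluorescence of resorufin formed from resazurin, Ex 544/Em 590 nm; Benchmarks: positive control minus NADH, DMSO neutral control.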
G6PDH CS: L. mesenteroides G6PDH inhibitors, counter-screen for G6PDH-coupled screening assays, biochemical, Leuconostoc mesenteroides enzyme | glucose-6-phosphate dehydrogenase [Leuconostoc mesenteroides] | Purified L. mesenteroides G6PDH, diaphorase/resazurin coupled fluorescence, 45 min | inhibition, % at 5 µM | actives 0.12% (n = 200,000)
DTT redox prof: compounds producing H2O2 with reducing agent – biochemical, NIH compound library profiling, artefact control for MLSCN library redox annotation, primary screen; DTT-dependent redox cycling H2O2, phenol red/HRP absorbance; 100% = 100 µM peroxide control, 0% = buffer; activation, % at 10 µM; actives 0.03% (n = 200,000); AID 878, 2007;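 active = activation of at least 50% relative to the plate's high and low controls in the primary single-dose screen; inactive = activation below 50%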;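 note: compound incubated with DTT at 0.8 mM final as the reducing agent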
Hits are given with their value; . = inactive; / = not tested or not shown. Cut-off read from the data, not from the text of the source, unless noted: active = inhibition above about 50%; inactive = the rest.

SMILES | Lmaj promast | Diaph act CS | PfG6PD inh | Diaph inh CS | G6PDH CS | DTT redox prof
Cc1[nH][nH]c(=O)c1C(c1ccc(-c2ccc(F)cc2)o1)c1c(C)[nH][nH]c1=O | 99.4 | . | . | . | . | .
CCN(CC)CCSc1nc2ccccc2c(=S)n1-c1ccccc1 | 81.7 | . | . | . | . | .
COc1ccc(-c2nc(-n3c(C)c(C(C)=O)c(C(C)=O)c3C)sc2C)cc1OC | 66 | . | . | . | . | .
COc1ccc(OC)c(S(=O)(=O)Nc2ccc(O)c3ccccc23)c1 | 100 | . | . | . | . | .
CCOc1ccc(C2c3c(oc4ccccc4c3=O)C(=O)N2c2ccc(C)cn2)cc1OC (stereo not drawn) | 80 | . | . | . | . | .
CCCNS(=O)(=O)c1ccc(OCC(=O)Nc2ccc3c(c2)OCCO3)c(C)c1 | / | / | . | / | / | /
COc1ccc(C(CC(=O)O)c2ccc3c(c2)OCO3)cc1 (stereo not drawn) | / | / | . | / | / | /
COc1cc(CNCCc2ccccc2)ccc1OCC(N)=O | . | . | . | . | . | .
CCOC(=O)CNC(=O)Cn1cnc2c(nnn2-c2ccccc2)c1=O | / | / | . | / | / | /
COc1ccc2c(c1O)C(=O)c1ccccc1C2=O | . | . | / | . | . | .
Cc1cc(S(=O)(=O)Nc2ccc(N3CCOCC3)cc2)ccc1Br | / | / | . | / | / | /
O=C(CCCN1C(=O)/C(=C\c2cccc(Br)c2)SC1=S)Nc1cccnc1 | 58 | . | . | . | . | .
CC[n+]1c(/C=C/N(C)c2ccccc2)oc2ccccc21 | 100.0 | . | . | . | . | .
CC(C)COC(=O)N(C)C[C@H]1OCc2cnnn2CCCC(=O)N([C@H](C)CO)C[C@@H]1C | / | / | . | / | / | /
CCn1c(=O)c(CCC(=O)N2CCN(c3ccccn3)CC2)c(C)c2c(C)nn(-c3ccccc3)c21 | / | / | . | / | / | /
CC1CCc2c(C(=O)NCCN3CCOCC3)csc2C1 (stereo not drawn) | . | . | . | . | . | .
CN(C(=O)CSc1nc(-c2ccccc2)cn1N)C(c1ccccc1)c1ccccc1 | 100 | . | . | . | . | .
CN1CCN(S(=O)(=O)c2ccc(Cc3ccc(S(=O)(=O)N4CCN(C)CC4)cc3)cc2)CC1 | 65 | . | . | . | . | .
O=C(c1ccccc1[N+](=O)[O-])n1cnc2ccccc21 | . | . | . | . | . | .
CCC1(C)NC(=O)N(CC(=O)N2N=C(c3ccccc3)CC2c2ccc(OC)cc2)C1=O (stereo not drawn) | . | . | . | . | . | .
COc1ccc2o/c(=N/NC(=O)c3cccs3)c(C(N)=O)cc2c1 | . | . | . | . | . | .
COc1ccc(C(=O)NC2CCCc3ccccc32)cc1S(=O)(=O)N1CCOCC1 (stereo not drawn) | . | . | . | . | . | .
CCOC(=O)C1=C(CS(=O)(=O)c2ccccc2)NC(=O)NC1c1cc(OC)c(O)c(OC)c1 (stereo not drawn) | / | / | . | / | / | /
COc1ccccc1CCC(=O)Oc1ccc(C#N)cc1OC | / | / | . | / | / | /
Fc1ccc(Nc2nc(-c3ccncc3)nc3ccccc23)cc1F | 81 | . | . | . | . | .
SMILES | Lmaj promast | Diaph act CS | PfG6PD inh | Diaph inh CS | G6PDH CS | DTT redox prof
O=C(Cc1ccccc1)N/N=C/c1cc(Br)cc(Cl)c1O | 82 | . | . | . | . | .
O=S(=O)(c1ccc(NC(=S)NCc2ccco2)cc1)N1CCCC1 | 52 | . | . | . | . | .
CC(COc1ccccc1)N1CCC(CO)(CCc2ccccc2)CC1 (stereo not drawn) | 97.4 | . | . | . | . | .
CCn1c(N)nc2c1c(=O)n(C)c(=O)n2C | . | . | . | . | . | .
CC(C)CNC(=S)N1CCN(Cc2ccc3c(c2)OCO3)CC1 | . | . | . | . | . | .
CC(C)c1ccccc1NC(=S)N1CCN(Cc2ccc3c(c2)OCO3)CC1 | 77 | . | . | . | . | .
CCCCOc1ccc(S(=O)(=O)N2CCN(c3ccc(N4CCN(CC)CC4)nn3)CC2)cc1 | / | / | . | / | / | /
O=C(CN(C(=O)CSc1nc2ccccc2o1)c1ccccc1F)NC1CCCCC1 | 65 | . | . | . | . | .
O=C(Nc1ccc(Cl)cc1)N1CCSc2ccccc21 | 90.3 | . | . | . | . | .
CCc1ccc(NC(=S)N2CCCC(C(F)(F)F)C2)cc1 (stereo not drawn) | 96 | . | . | . | . | .
Cc1ccc(NC(=O)CSc2nnc(-c3ccncc3)n2N)cc1C | . | . | . | . | . | .
OCCC1CN(Cc2ccc3nsnc3c2)CCN1CCc1ccccc1 (stereo not drawn) | 83.9 | . | . | . | . | .
CCN(CC)CCSc1nc(O)c(-c2ccccc2)c(=O)n1-c1ccccc1 | . | . | . | . | . | .
C=C(C)CN1C(=O)C2(OCCO2)c2cc(Br)ccc21 | / | / | . | / | / | /
CCCN1CCCc2cc(CN)ccc21 | 100 | . | 66 | . | 54 | .
CC(=O)c1cc(CN2CCN(CCc3ccccc3)C(CCO)C2)cs1 (stereo not drawn) | 76.6 | . | . | . | . | .
CCN(CC(=O)Nc1ccc(NC(C)=O)cc1)C(=O)c1cccnc1Sc1ccc(C)c(C)c1 | / | / | . | / | / | /
c1ccc(C(c2ccccc2)c2noc(CN3CCC(c4ccncc4)CC3)n2)cc1 | 90.2 | . | . | . | . | .
O=C(O)CCC(=O)N1CCN(c2ccccn2)CC1 | . | . | . | . | . | .
CCN(CC(O)COc1ccc(OCC(O)CN(CC)C2CCCCC2)cc1)C1CCCCC1 (stereo not drawn) | 100.0 | / | . | / | / | .
Cc1ccc(CC(=S)N2CCOCC2)cc1 | . | . | . | . | . | .
COc1ccc(CCNC(=O)CCCN2C(=O)c3ccccc3C2=O)cc1 | . | . | . | . | . | .
CCCCC(=O)NC(=S)NNC(=O)c1ccc(OC)cc1 | 58 | . | . | . | . | .
CCN(CC)C(=O)Cn1cc(S(=O)(=O)CC(=O)Nc2ccc(F)cc2F)c2ccccc21 | / | / | . | / | / | /
CCOC(=O)C1=C(CSc2nc3ccccc3s2)NC(=O)NC1c1cc(C)ccc1C (stereo not drawn) | 60 | . | . | . | . | .
CCOC(=O)c1ccc(S(=O)(=O)N2CCN(Cc3cc4c(cc3O)OCO4)CC2)cc1 | / | / | . | / | / | /
Cc1c(C)n(CC(O)CN2CCCCCC2)c2ccccc12 (stereo not drawn) | 99.0 | . | . | . | . | .
Cc1nc2c(-c3ccc(F)cc3)cnn2c2c1CCC2 | . | . | . | . | . | .
